From ChEMBL document CHEMBL4033615, “Protoxenicins A and B, Cytotoxic Long-Chain Acylated Xenicanes from the Soft Coral Protodendron repens” (2017)

Tests used:
Assay type in all cases: functional
Details in all cases: for CC50: read-out: LC50 (the source's name)
[1] = test system: A549; assay: Cytotoxic activity against human A549 cells
Method in brief: (§1)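 Human tumour lines (A-549 lung carcinoma, MDA-MB-231 breast adenocarcinoma, HT-29 colorectal carcinoma) exposed to test agent. Growth measured against untreated control cells. Survival estimated with the NCI algorithm, yielding three dose–response parameters: GI50 (50% growth inhibition), TGI (total growth inhibition) and LC50 (50% cell death).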

[2] = test system: HT-29; assay: Cytotoxic activity against human HT-29 cells; method in brief: as §1
[3] = test system: MDA-MB-231; assay: Cytotoxic activity against human MDA-MB-231 cells; method in brief: as §1

SMILES | GI50 [1] [µM] | TGI [1] [µM] | CC50 [1] [µM] | GI50 [2] [µM] | TGI [2] [µM] | CC50 [2] [µM] | GI50 [3] [µM] | TGI [3] [µM] | CC50 [3] [µM]
C=C1[C@@H]2[C@@H](OC(C)=O)OC=C([C@@H](OC(C)=O)[C@@H](OC(=O)CCCCCCCCC)[C@H]3OC3(C)C)[C@H]2CC[C@](C)(O)[C@@H]2O[C@@H]2[C@H]1O | 1.1 | 1.4 | 1.8 | 0.6 | 1.2 | 2.2 | 2.1 | 2.8 | 3.8
COc1cccc2c1C(=O)c1c(O)c3c(c(O)c1C2=O)C[C@@](O)(C(=O)CO)C[C@@H]3O[C@H]1C[C@H](N)[C@H](O)[C@H](C)O1 [DOXORUBICIN] | 0.2 | 0.9 | > 17.2 | 0.3 | 0.9 | > 17.2 | 0.2 | 0.5 | 2.4
C=C1[C@@H]2[C@@H](OC(C)=O)OC=C([C@@H](OC(C)=O)[C@H](C=C(C)C)OC(=O)CCCCCCCCC)[C@H]2CC/C(C)=C/[C@@H](O)[C@H]1O | 6.1 | 10.1 | 13.3 | 1.7 | 5.2 | 10.4 | 6.3 | 9.7 | 12.9
